# Measured values taken from ChEMBL document CHEMBL1126645, “Nonsymmetrical bipiperidyls as inhibitors of vesicular acetylcholine storage” (J Med Chem, 1993).
# Target: T1, Vesicular acetylcholine transporter (Torpedo californica, UniProt P81721)
# T1 sequence (P81721 whole entry): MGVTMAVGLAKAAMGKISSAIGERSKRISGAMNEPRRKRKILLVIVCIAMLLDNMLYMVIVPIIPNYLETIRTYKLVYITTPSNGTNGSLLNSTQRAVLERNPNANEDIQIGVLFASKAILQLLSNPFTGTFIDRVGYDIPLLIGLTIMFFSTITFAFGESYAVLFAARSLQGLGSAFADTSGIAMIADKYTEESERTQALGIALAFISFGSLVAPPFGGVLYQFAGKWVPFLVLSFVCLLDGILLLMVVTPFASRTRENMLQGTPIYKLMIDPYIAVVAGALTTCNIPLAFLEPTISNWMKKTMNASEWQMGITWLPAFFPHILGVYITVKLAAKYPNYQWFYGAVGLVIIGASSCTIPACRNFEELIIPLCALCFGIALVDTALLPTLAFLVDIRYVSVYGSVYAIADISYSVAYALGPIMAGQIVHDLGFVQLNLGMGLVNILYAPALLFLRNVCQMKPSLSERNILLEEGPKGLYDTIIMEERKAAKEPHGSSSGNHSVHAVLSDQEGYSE
# Experiment: Inhibition of [3H]- vesamicol binding to synaptic vesicles preparation from the electric organ of Torpedo californica
# Set-up: species or system Tetronarce californica
# Summary of the method: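 Run without ATP and without acetylcholine. Each drug concentration tested in duplicate, with variation below 5%. Other assay details follow an earlier published protocol.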
row,IC50 [nM],SMILES
1,55,O[C@@H]1CN(Cc2ccccc2Br)CC[C@H]1N1CCC(c2ccccc2)CC1
2,42,O[C@@H]1CCN(Cc2ccccc2F)C[C@H]1N1CCC(c2ccccc2)CC1
3,25,Cc1ccccc1CN1CC[C@@H](O)[C@H](N2CCC(c3ccccc3)CC2)C1
4,5000,O[C@@H]1CNCC[C@H]1N1CCC(c2ccccc2)CC1
5,22,O[C@@H]1CCN(Cc2ccccc2Br)C[C@H]1N1CCC(c2ccccc2)CC1
6,1900,O=C(c1ccccc1)N1CC[C@@H](N2CCC(c3ccccc3)CC2)[C@H](O)C1
7,2900,O[C@@H]1CCNC[C@H]1N1CCC(c2ccccc2)CC1
8,290,O=[N+]([O-])c1ccc(N2CC[C@@H](O)[C@H](N3CCC(c4ccccc4)CC3)C2)cc1
9,31,O[C@@H]1CCN(Cc2cccc(F)c2)C[C@H]1N1CCC(c2ccccc2)CC1
10,24,Cc1ccc(CN2CC[C@@H](O)[C@H](N3CCC(c4ccccc4)CC3)C2)cc1
11,30,O[C@@H]1CCN(Cc2ccccc2)C[C@H]1N1CCC(c2ccccc2)CC1
12,22,O=C(c1ccc(I)cc1)N1CC[C@@H](O)[C@H](N2CCC(c3ccccc3)CC2)C1
13,39,O=C(c1cccc(I)c1)N1CC[C@@H](O)[C@H](N2CCC(c3ccccc3)CC2)C1
14,22,Cc1cccc(CN2CC[C@@H](O)[C@H](N3CCC(c4ccccc4)CC3)C2)c1
15,21,O[C@@H]1CCN(Cc2cccc(Br)c2)C[C@H]1N1CCC(c2ccccc2)CC1
16,83,O[C@@H]1CN(Cc2ccccc2)CC[C@H]1N1CCC(c2ccccc2)CC1
17,25,O[C@@H]1CCN(Cc2ccc(Br)cc2)C[C@H]1N1CCC(c2ccccc2)CC1
18,34,O=C(c1ccccc1)N1CC[C@@H](O)[C@H](N2CCC(c3ccccc3)CC2)C1
19,310,O[C@@H]1CN(Cc2ccc(Br)cc2)CC[C@H]1N1CCC(c2ccccc2)CC1
20,250,O=C(c1ccccc1I)N1CC[C@@H](O)[C@H](N2CCC(c3ccccc3)CC2)C1

row,SMILES,IC50 [nM]
1,O[C@@H]1CCN(Cc2ccc(F)cc2)C[C@H]1N1CCC(c2ccccc2)CC1,14
2,O[C@@H]1CCN(Cc2cccc(I)c2)C[C@H]1N1CCC(c2ccccc2)CC1,26
